Assay results published in ChEMBL document CHEMBL1130404, “Synthesis and evaluation of polycyclic pyrazolo[3,4-d]pyrimidines as PDE1 and PDE5 cGMP phosphodiesterase inhibitors” (J Med Chem, 1997).

These compounds were tested against T1, cGMP-dependent 3',5'-cyclic phosphodiesterase (Bos taurus, UniProt P14099) (assay: Inhibition of Phosphodiesterase 2 from bovine adrenal cortex). Conditions: not given.
T1 sequence (P14099 whole entry): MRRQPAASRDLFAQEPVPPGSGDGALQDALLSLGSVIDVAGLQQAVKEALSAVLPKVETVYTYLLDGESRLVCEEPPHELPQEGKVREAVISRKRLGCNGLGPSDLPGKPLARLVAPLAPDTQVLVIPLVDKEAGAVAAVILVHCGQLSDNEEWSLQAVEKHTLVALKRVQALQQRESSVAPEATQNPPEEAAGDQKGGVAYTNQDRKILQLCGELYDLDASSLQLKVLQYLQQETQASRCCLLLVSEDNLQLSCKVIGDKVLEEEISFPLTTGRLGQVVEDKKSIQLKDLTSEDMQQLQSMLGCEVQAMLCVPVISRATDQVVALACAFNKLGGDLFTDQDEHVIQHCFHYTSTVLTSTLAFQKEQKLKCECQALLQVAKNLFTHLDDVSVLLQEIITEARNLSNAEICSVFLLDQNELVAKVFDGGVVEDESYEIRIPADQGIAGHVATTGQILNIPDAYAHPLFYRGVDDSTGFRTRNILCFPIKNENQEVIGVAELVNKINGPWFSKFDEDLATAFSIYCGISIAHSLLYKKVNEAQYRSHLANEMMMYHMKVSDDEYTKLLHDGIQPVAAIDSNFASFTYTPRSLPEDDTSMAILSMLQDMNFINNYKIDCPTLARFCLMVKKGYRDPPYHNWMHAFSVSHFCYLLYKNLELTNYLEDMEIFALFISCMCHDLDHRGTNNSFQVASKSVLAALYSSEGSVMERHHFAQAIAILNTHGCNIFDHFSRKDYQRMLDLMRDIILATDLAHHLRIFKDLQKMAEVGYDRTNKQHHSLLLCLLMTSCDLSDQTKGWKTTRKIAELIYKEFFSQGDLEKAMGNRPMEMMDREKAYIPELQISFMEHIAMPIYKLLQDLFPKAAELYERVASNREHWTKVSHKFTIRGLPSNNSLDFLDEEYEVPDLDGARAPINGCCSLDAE
Method in brief: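 Recombinant bovine adrenal cortex enzyme; [3H]cAMP substrate in 50 mM Tris-HCl pH 7.5, 2 mM MgCl2, 0.1 mg/mL BSA, mixture also holding 5 μM cGMP; 30 min, 30 °C. IC50 from inhibition vs log molar concentration curve; duplicate determinations averaged.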
With CN1C(=O)c2c(nn(C)c2Cc2ccccc2)N2CC3(CCCC3)N=C12 the IC50 was 11000 nM.

The compounds below were run against Phosphodiesterase 1 (Bos taurus, UniProt Q01061+P14100) (assay: Inhibition of phosphodiesterases PDE1 from bovine aorta). Conditions: not given.
Assay type: protein assay
Method in brief: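 Bovine aorta enzyme; 50 mM Tris-HCl pH 7.5, 2 mM MgCl2, 0.1 mg/mL BSA, 1 mM CaCl2, 0.1 μM calmodulin, 1 μM [3H]cGMP substrate; 30 min at 30 °C. IC50 read from % inhibition vs log molar concentration curve; duplicates, mean reported.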
CN1C(=O)c2c(nn(C)c2Cc2ccccc2)N2C1=N[C@@H]1CCC[C@@H]12 gave an IC50 of 55 nM.
Cc1n[nH]c2c1C(=O)N(C)C1=N[C@@H]3CCC[C@@H]3N12 gave an IC50 of 18000 nM.
In the case of CN1C(=O)c2cnn(Cc3ccccc3)c2N2C1=N[C@@H]1CCC[C@@H]12 (racemic), the IC50 is reported as 29000 nM.
For CN1C(=O)c2c(Cc3ccccc3)n[nH]c2N2C1=N[C@@H]1CCC[C@@H]12 (racemic), the IC50 was 1100 nM.
With Cc1nn(Cc2ccccc2)c2c1C(=O)N(C)C1=N[C@@H]3CCC[C@@H]3N12 the IC50 was 2000 nM.
CN1C(=O)c2c(Cc3ccccc3)nn(C)c2N2C1=N[C@@H]1CCC[C@@H]12 (racemic) showed an IC50 of 850 nM.
CN1C(=O)c2c(nn(C)c2Cc2ccccc2)N2CC(C)(C)N=C12 showed an IC50 of 18 nM.
Work on CN1C(=O)c2c(nn(C)c2Cc2ccccc2)N2CC3(CCCC3)N=C12 yielded an IC50 of 60 nM.
CN1C(=O)c2c(nn(Cc3ccccc3)c2-c2ccccc2)N2C1=N[C@@H]1CCC[C@@H]12 was tested, and the IC50 was 540 nM.
CC(C)[C@@H]1CN2C(=N1)N(C)C(=O)c1c2nn(C)c1Cc1ccccc1 showed an IC50 of 20 nM.
With CN1C(=O)c2c(nn(C)c2Cc2ccccc2)N2C1=N[C@@H]1CCC[C@@H]12 (racemic) the IC50 was 160 nM.

What follows are compounds tested against 3',5'-cyclic-nucleotide phosphodiesterase (Bos taurus, UniProt A0A3Q1M1E8) (assay: Inhibition of Phosphodiesterase 3 from bovine heart). Conditions: not given.
3',5'-cyclic-nucleotide phosphodiesterase, sequence (A0A3Q1M1E8 1-1126): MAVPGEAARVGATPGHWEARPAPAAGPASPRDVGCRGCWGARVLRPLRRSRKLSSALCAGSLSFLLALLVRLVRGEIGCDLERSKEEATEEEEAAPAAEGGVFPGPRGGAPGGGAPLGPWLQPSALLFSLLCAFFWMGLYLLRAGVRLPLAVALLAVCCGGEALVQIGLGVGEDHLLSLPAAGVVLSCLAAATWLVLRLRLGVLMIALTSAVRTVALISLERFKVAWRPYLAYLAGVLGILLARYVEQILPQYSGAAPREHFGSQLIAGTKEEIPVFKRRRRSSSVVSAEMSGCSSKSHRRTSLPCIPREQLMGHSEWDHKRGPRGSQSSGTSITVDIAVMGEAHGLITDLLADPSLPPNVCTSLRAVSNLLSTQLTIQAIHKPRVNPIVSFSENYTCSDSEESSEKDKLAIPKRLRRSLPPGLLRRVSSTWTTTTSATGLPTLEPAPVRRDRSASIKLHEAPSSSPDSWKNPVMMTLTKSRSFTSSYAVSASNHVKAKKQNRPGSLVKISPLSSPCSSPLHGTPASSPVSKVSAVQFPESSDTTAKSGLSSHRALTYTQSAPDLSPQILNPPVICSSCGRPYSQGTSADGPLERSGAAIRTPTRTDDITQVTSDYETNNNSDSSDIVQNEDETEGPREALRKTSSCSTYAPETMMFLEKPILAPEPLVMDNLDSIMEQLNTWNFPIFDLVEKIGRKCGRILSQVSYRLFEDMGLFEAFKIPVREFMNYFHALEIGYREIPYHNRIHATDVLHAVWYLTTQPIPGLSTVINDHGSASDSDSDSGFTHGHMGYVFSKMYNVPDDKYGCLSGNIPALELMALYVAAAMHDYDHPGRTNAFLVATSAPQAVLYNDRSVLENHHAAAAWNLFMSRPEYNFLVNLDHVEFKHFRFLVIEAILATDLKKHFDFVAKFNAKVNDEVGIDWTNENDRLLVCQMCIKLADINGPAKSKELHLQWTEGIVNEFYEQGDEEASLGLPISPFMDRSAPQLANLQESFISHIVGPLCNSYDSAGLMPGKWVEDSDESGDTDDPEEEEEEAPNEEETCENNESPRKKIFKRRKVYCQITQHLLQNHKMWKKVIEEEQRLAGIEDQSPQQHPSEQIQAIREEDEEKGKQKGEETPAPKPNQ
Method in brief: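 Enzymes purified from bovine heart (PDE3) or canine kidney (PDE4); 1 μM [3H]cAMP substrate, 50 mM Tris-HCl pH 7.5, 2 mM MgCl2, 0.1 mg/mL BSA, 30 min at 30 °C. IC50 taken from % inhibition vs log molar concentration; duplicates, mean reported.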
Work on CN1C(=O)c2c(nn(C)c2Cc2ccccc2)N2C1=N[C@@H]1CCC[C@@H]12 yielded an IC50 of 80000 nM.
With Cc1n[nH]c2c1C(=O)N(C)C1=N[C@@H]3CCC[C@@H]3N12 the IC50 was greater than 100000 nM.
For CN1C(=O)c2cnn(Cc3ccccc3)c2N2C1=N[C@@H]1CCC[C@@H]12 (racemic), the IC50 was 55000 nM.
CN1C(=O)c2c(Cc3ccccc3)n[nH]c2N2C1=N[C@@H]1CCC[C@@H]12 (racemic) was tested, and the IC50 was greater than 100000 nM.
Compound Cc1nn(Cc2ccccc2)c2c1C(=O)N(C)C1=N[C@@H]3CCC[C@@H]3N12 has an IC50 of 50000 nM.
Compound CN1C(=O)c2c(Cc3ccccc3)nn(C)c2N2C1=N[C@@H]1CCC[C@@H]12 (racemic) has an IC50 of 29000 nM.
Work on CN1C(=O)c2c(nn(C)c2Cc2ccccc2)N2CC(C)(C)N=C12 yielded an IC50 of 42000 nM.
Work on CN1C(=O)c2c(nn(C)c2Cc2ccccc2)N2CC3(CCCC3)N=C12 yielded an IC50 of 55000 nM.
CN1C(=O)c2c(nn(Cc3ccccc3)c2-c2ccccc2)N2C1=N[C@@H]1CCC[C@@H]12 gave an IC50 of 55000 nM.
CC(C)[C@@H]1CN2C(=N1)N(C)C(=O)c1c2nn(C)c1Cc1ccccc1 was tested, and the IC50 was 90000 nM.
CN1C(=O)c2c(nn(C)c2Cc2ccccc2)N2C1=N[C@@H]1CCC[C@@H]12 (racemic) was tested, and the IC50 was 85000 nM.

Each compound was assayed against Phosphodiesterase 4 (Canis familiaris) (assay: Inhibition of phosphodiesterase PDE4 from canine kidney). Conditions: not given.
In the case of CN1C(=O)c2c(nn(C)c2Cc2ccccc2)N2CC3(CCCC3)N=C12, the IC50 is reported as 230 nM.

The compounds below were run on Rattus norvegicus (assay: Antihypertensive activity in spontaneously hypertensive rats at 10 mg/kg administered orally). Conditions: route oral.
Assay type: functional
Method in brief: (§1)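 Spontaneously hypertensive rats dosed orally with aqueous solution or suspension in 0.4% methylcellulose vehicle. Value is peak change in mean arterial pressure relative to a vehicle-treated control group.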
Cc1n[nH]c2c1C(=O)N(C)C1=N[C@@H]3CCC[C@@H]3N12 was tested, and the “Delta mmHg” value was -7.
With Cc1nn(Cc2ccccc2)c2c1C(=O)N(C)C1=N[C@@H]3CCC[C@@H]3N12 the “Delta mmHg” value was -3.
With CN1C(=O)c2c(nn(C)c2Cc2ccccc2)N2CC3(CCCC3)N=C12 the “Delta mmHg” value was -33.
With CN1C(=O)c2c(nn(Cc3ccccc3)c2-c2ccccc2)N2C1=N[C@@H]1CCC[C@@H]12 the “Delta mmHg” value was 1.
Cc1nc2c(n1Cc1ccccc1)C(=O)N(C)C1=N[C@@H]3CCC[C@@H]3N12 was tested, and the “Delta mmHg” value was -28.

Same assay, conditions: route oral, 10 mg/kg
With CN1C(=O)c2c(nn(C)c2Cc2ccccc2)N2C1=N[C@@H]1CCC[C@@H]12 the “Delta mmHg” value was -26.
With CN1C(=O)c2c(nn(C)c2Cc2ccccc2)N2C1=N[C@@H]1CCC[C@@H]12 (racemic) the “Delta mmHg” value was -18.

These compounds were tested against cGMP-specific 3',5'-cyclic phosphodiesterase (Bos taurus, UniProt Q28156) (assay: Inhibition of phosphodiesterase 5 from bovine lung). Conditions: not given.
Method in brief: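 Purified bovine lung enzyme in 50 mM Tris-HCl (pH 7.5), 2 mM MgCl2, 0.1 mg/mL BSA with 1 μM [3H]cGMP as substrate, incubated 30 min at 30 °C. IC50 derived from percent inhibition plotted against log molar concentration; run in duplicate, mean of two reported.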
In the case of CN1C(=O)c2c(nn(C)c2Cc2ccccc2)N2C1=N[C@@H]1CCC[C@@H]12, the IC50 is reported as 100 nM.
For Cc1n[nH]c2c1C(=O)N(C)C1=N[C@@H]3CCC[C@@H]3N12, the IC50 was 2900 nM.
CN1C(=O)c2cnn(Cc3ccccc3)c2N2C1=N[C@@H]1CCC[C@@H]12 (racemic) showed an IC50 of 3100 nM.
Compound CN1C(=O)c2c(Cc3ccccc3)n[nH]c2N2C1=N[C@@H]1CCC[C@@H]12 (racemic) has an IC50 of 190 nM.
Work on Cc1nn(Cc2ccccc2)c2c1C(=O)N(C)C1=N[C@@H]3CCC[C@@H]3N12 yielded an IC50 of 1000 nM.
With CN1C(=O)c2c(Cc3ccccc3)nn(C)c2N2C1=N[C@@H]1CCC[C@@H]12 (racemic) the IC50 was 400 nM.
With CN1C(=O)c2c(nn(C)c2Cc2ccccc2)N2CC(C)(C)N=C12 the IC50 was 140 nM.
CN1C(=O)c2c(nn(C)c2Cc2ccccc2)N2CC3(CCCC3)N=C12 gave an IC50 of 75 nM.
With CN1C(=O)c2c(nn(Cc3ccccc3)c2-c2ccccc2)N2C1=N[C@@H]1CCC[C@@H]12 the IC50 was 2100 nM.
CC(C)[C@@H]1CN2C(=N1)N(C)C(=O)c1c2nn(C)c1Cc1ccccc1 was tested, and the IC50 was 100 nM.
For CN1C(=O)c2c(nn(C)c2Cc2ccccc2)N2C1=N[C@@H]1CCC[C@@H]12 (racemic), the IC50 was 140 nM.

What follows are compounds tested on Rattus norvegicus (assay: Antihypertensive activity in spontaneously hypertensive rats at 25 mg/kg administered orally). Conditions: route oral.
Assay type: functional
Method in brief: as §1
CN1C(=O)c2cnn(Cc3ccccc3)c2N2C1=N[C@@H]1CCC[C@@H]12 (racemic) was tested, and the “Delta mmHg” value was -14.
For CN1C(=O)c2c(Cc3ccccc3)n[nH]c2N2C1=N[C@@H]1CCC[C@@H]12 (racemic), the “Delta mmHg” value was -16.
